PMC2938439 (The Journal of Membrane Biology, 2010)
Peptide text beside a SMILES is read from it.

What was measured:
[1] = CD spectroscopy, peptide and LUVs in the same cuvette; type: physicochemical; settings: for Θ222, same cell: pH 7.0, ~25°C, error est. 10%
How it was run: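 Lipid dried from chloroform under nitrogen, then under vacuum overnight. It was hydrated in 10 mM potassium phosphate pH 7.0, vortexed, and extruded 10× under nitrogen through two stacked 0.1-μm polycarbonate filters to give LUVs. Peptide and vesicles shared one cuvette, 1-mm path. 10–30 scans, 190–260 nm, ~25°C. A vesicle-only spectrum was subtracted. Ellipticity was converted to per-residue values.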

[2] = CD spectroscopy, two-cuvette experiment; type: physicochemical; settings: error est. 10%
How it was run: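 Two-cuvette setup: test peptide solution in cell 1 and POPC LUV suspensions in cell 2, in the light path together. LUVs were extruded through 0.1-μm filters in 10 mM potassium phosphate pH 7.0. Peptide concentration was set by UV absorbance (tyrosine ε274nm 1,440 M−1 cm−1). 10–30 scans, 190–260 nm, 1-mm path, ~25°C. Ellipticity was expressed per residue.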

[3] = monomolecular, ref Scholtz et al. [1991]; cited from earlier work
[4] = CD of Annexin B12 in solution and bound to LUVs; type: physicochemical; settings: bound to LUVs in the presence of Ca^2+

Molecule | molar ellipticity of the peptide ([1]; 25°C, buffer with LUVs up to 7 mM, 40 μM peptide) | Θ222, same cell ([1]; +0.25 mM POPC LUVs in same cuvette, 40 μM peptide) | Θ222, same cell ([1]; +3 mM POPC LUVs in same cuvette, 40 μM peptide) | Θ222, same cell ([1]; +5 mM POPC LUVs in same cuvette, 40 μM peptide) | Θ222, same cell ([1]; +7 mM POPC LUVs in same cuvette, 40 μM peptide) | binding to POPC vesicles ([1]; same-cuvette versus two-cuvette CD spectra, LUVs up to 7 mM) | Θ222, two cells ([2]; +3 mM POPC LUVs in separate cuvette, peptide in buffer (40 μM)) | Θ222, two cells ([2]; +5 mM POPC LUVs in separate cuvette, peptide in buffer (40 μM)) | Θ222, two cells ([2]; +7 mM POPC LUVs in separate cuvette, peptide in buffer (40 μM)) | Θ222, two cells ([2]; no lipid, peptide in buffer (40 μM) in cell 1, ~25°C) | α-helical content in buffer [3] | CD spectrum, aqueous versus LUV-associated [4]
CC(=O)N[C@@H](Cc1ccc(O)cc1)C(=O)N[C@@H](C)C(=O)N[C@@H](CCC(=O)O)C(=O)N[C@@H](C)C(=O)N[C@@H](C)C(=O)N[C@@H](CCCCN)C(=O)N[C@@H](C)C(=O)N[C@@H](C)C(=O)N[C@@H](CCC(=O)O)C(=O)N[C@@H](C)C(=O)N[C@@H](C)C(=O)N[C@@H](CCCCN)C(=O)N[C@@H](C)C(=O)N[C@@H](C)C(=O)N[C@@H](CCC(=O)O)C(=O)N[C@@H](C)C(=O)N[C@@H](C)C(=O)N[C@@H](CCCCN)C(=O)N[C@@H](C)C(=O)N[C@@H](C)C(=O)N[C@@H](CCC(=O)O)C(=O)N[C@@H](C)C(=O)N[C@@H](C)C(=O)N[C@@H](CCCCN)C(=O)N[C@@H](C)C(=O)N[C@@H](Cc1ccccc1)C(N)=O [Ac-Y(AEAAKA)4F-NH2] (Ac-YAEAAKAAEAAKAAEAAKAAEAAKAF-NH2) | −20(±0.5) × 10^3 deg cm^2 dmol^−1 | −20,100 deg cm^2 dmol^−1 | −19,800 deg cm^2 dmol^−1 | −19,700 deg cm^2 dmol^−1 | −19,700 deg cm^2 dmol^−1 | does not bind to POPC vesicles | −20,100 deg cm^2 dmol^−1 | −20,100 deg cm^2 dmol^−1 | −19,900 deg cm^2 dmol^−1 | −20,300 deg cm^2 dmol^−1 | ~ 60% | –
Annexin B12 (protein, UniProt P26256 1-316, looked up) Annexin-B12: MVVQGTVKPHASFNSREDAETLRKAMKGIGTDEKSITHILATRSNAQRQQIKTDYTTLFGKHLEDELKSELSGNYEAAALALLRKPDEFLAEQLHAAMKGLGTDENALIDILCTQSNAQIHAIKAAFKLLYKEDLEKEIISETSGNFQRLLVSMLQGGRKEDEPVNAAHAAEDAAAIYQAGEGQIGTDESRFNAVLATRSYPQLHQIFHEYSKISNKTILQAIENEFSGDIKNGLLAIVKSVENRFAYFAERLHHAMKGLGTSDKTLIRILVSRSEIDLANIKETFQAMYGKSLYEFIADDCSGDYKDLLLQITGH | – | – | – | – | – | – | – | – | – | – | – | essentially the same CD spectrum
